How the values were obtained:
[1] = target: T1, Inhibitor of nuclear factor kappa-B kinase subunit beta (Homo sapiens) (UniProt O14920); test: Inhibition of recombinant IKKbeta (unknown origin) using ulight-IkappaomegaBalpha as substrate at 20 uM after 1 hr by LANCE ultra TR-FRET assay relative to control
T1 sequence (whole entry): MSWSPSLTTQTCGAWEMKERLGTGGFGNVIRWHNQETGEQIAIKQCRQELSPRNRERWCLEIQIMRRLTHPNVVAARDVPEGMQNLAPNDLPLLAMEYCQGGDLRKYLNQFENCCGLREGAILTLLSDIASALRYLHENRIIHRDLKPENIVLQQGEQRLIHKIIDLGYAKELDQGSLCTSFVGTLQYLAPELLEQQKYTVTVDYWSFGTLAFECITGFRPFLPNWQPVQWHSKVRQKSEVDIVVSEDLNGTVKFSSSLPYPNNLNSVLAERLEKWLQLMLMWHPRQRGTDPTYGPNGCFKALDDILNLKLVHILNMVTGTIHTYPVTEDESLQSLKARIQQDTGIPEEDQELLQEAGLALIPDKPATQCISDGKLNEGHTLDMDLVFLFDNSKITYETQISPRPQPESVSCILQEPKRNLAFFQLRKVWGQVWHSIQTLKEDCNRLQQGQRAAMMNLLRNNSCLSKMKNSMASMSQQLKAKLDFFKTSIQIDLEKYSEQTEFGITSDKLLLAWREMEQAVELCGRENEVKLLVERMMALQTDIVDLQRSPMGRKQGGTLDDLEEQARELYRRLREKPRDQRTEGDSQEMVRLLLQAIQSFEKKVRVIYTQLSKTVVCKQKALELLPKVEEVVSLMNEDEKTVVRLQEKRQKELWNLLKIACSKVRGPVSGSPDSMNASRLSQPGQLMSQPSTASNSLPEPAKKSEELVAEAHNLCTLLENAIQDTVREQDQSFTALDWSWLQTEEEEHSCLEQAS

[2] = target: T2, Inhibitor of nuclear factor kappa-B kinase subunit beta (Homo sapiens, UniProt O14920); test: Inhibition of recombinant IKKbeta (unknown origin) using ulight-IkappaomegaBalpha as substrate after 1 hr by LANCE ultra TR-FRET assay
T2 sequence (O14920 whole entry): T1 sequence (whole entry)

[3] = Cytotoxicity against human Jurkat T cells assessed as cell viability at 4 uM after 24 hrs by CellTiter-Glo assay relative to control; assay type: functional; conditions: read-out: Activity
Procedure, shortened: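 Jurkat cells in 0.5% FBS RPMI were exposed to 4 µM compound or 0.1% DMSO for 24 h. Viability was read as ATP by CellTiter-Glo luminescence and expressed as percent of solvent control; below 60% counted as cell killing. Data: three experiments, triplicate.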

[4] = target: T3, Inhibitor of nuclear factor kappa-B kinase subunit alpha (Homo sapiens) (UniProt O15111); test: Inhibition of recombinant IKKalpha (unknown origin) using ulight-IkappaomegaBalpha as substrate at 20 uM after 2 hrs by LANCE ultra TR-FRET assay relative to control
T3 sequence (whole entry): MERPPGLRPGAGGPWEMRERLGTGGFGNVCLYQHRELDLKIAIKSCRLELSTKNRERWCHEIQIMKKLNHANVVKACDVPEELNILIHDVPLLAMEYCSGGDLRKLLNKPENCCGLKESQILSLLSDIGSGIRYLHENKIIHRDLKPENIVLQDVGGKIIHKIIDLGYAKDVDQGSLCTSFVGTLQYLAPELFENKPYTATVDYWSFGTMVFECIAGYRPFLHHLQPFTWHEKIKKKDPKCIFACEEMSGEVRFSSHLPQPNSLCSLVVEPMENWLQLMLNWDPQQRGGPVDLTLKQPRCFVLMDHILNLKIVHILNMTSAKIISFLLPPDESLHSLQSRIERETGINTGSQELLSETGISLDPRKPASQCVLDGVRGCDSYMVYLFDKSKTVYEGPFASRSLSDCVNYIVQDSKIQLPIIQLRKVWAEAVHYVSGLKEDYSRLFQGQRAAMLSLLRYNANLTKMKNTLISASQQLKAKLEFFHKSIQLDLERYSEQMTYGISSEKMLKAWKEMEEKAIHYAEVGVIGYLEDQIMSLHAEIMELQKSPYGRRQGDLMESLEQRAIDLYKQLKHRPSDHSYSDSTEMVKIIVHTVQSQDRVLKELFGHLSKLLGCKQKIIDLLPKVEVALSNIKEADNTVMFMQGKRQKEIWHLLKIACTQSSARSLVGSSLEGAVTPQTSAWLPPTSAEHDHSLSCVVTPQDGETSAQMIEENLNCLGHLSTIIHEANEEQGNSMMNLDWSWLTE
Procedure, shortened: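 Recombinant IKKα (4 nM), IKKβ (1 nM) or IKKε (2 nM) in 50 mM Hepes pH 7.4, 10 mM MgCl2, 1 mM EGTA, 2 mM DTT, 0.01% Tween-20. Substrate was 50 nM ULight-IκBα (IKKα/β) or ULight-rpS6 (IKKε); ATP was 1.25 µM (α/β) or 5 µM (ε). Compound was tested at 20 µM. Incubation was 1 h (IKKβ) or 2 h (IKKα/ε) at room temperature, stopped with 20 mM EDTA plus 2 nM Eu-anti-phospho antibody, then TR-FRET 665/615 nm. Results are percent inhibition versus solvent; 3–4 experiments, triplicate.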

[5] = Cytotoxicity against human Jurkat T cells assessed as cell viability after 24 hrs by CellTiter-Glo assay; assay type: functional, cell-based
Procedure, shortened: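 Jurkat cells were seeded the day before treatment in RPMI with 0.5% FBS (10,000 cells/well). They were treated in triplicate across an 8-point dose series starting at 10 µM, with DMSO ≤0.1% as solvent control. ATP was measured by CellTiter-Glo luminescence after 24 h; a time-0 reading separated cytostatic from cytotoxic effects. IC50 was fitted from the curve.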

Jurkat = test: Induction of apoptosis in human Jurkat cells assessed as activation of DEVDase at 5 uM after 4 hrs by fluorometric assay relative to control; assay type: functional
Procedure, shortened: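 Jurkat cells (20,000/well, 0.5% FBS RPMI) were treated 4 h with 5 µM compound and lysed 15 min in PIPES pH 7 buffer with NP-40, cytochalasin B and protease inhibitors. An equal volume of 2× caspase buffer containing 100 µM Ac-DEVD-AFC was added. AFC fluorescence (ex 390/em 510 nm) was read every 2 min for 1 h at 37 °C; the linear slope was taken as activity, expressed as fold over DMSO control. Data: 2 experiments, triplicate.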

[6] = target: T4, Inhibitor of nuclear factor kappa-B kinase subunit epsilon (Homo sapiens) (UniProt Q14164); test: Inhibition of recombinant IKKepsilon (unknown origin) using ulight-rpS6 as substrate at 20 uM after 2 hrs by LANCE ultra TR-FRET assay relative to control
T4 sequence (whole entry): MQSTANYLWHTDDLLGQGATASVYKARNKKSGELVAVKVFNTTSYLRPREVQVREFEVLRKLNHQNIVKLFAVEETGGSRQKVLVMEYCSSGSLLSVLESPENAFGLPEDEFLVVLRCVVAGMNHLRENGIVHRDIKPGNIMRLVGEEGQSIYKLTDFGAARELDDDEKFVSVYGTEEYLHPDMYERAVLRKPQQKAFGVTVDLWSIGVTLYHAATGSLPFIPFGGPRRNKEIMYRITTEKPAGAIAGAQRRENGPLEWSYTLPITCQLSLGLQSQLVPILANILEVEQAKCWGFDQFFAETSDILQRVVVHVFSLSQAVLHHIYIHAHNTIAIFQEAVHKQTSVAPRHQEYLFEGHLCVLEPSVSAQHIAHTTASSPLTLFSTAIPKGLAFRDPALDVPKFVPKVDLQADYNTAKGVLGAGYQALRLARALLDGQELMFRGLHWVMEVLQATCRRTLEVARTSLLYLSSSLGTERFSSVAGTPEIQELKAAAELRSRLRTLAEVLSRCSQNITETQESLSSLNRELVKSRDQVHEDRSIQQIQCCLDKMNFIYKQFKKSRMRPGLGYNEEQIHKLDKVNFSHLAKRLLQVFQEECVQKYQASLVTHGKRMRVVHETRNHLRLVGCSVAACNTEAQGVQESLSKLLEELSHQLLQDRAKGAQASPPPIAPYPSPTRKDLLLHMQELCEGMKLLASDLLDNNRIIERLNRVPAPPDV

[7] = target: T5, Retinoic acid receptor RXR-alpha (Homo sapiens) (UniProt P19793); test: Antagonist activity at recombinant GST-tagged RXRalpha LBD (unknown origin) assessed as inhibition of CD3254-induced fluorescein labeled D22 coactivator recruitment at 8 uM after 4 hrs by TR-FRET assay
T5 sequence (whole entry): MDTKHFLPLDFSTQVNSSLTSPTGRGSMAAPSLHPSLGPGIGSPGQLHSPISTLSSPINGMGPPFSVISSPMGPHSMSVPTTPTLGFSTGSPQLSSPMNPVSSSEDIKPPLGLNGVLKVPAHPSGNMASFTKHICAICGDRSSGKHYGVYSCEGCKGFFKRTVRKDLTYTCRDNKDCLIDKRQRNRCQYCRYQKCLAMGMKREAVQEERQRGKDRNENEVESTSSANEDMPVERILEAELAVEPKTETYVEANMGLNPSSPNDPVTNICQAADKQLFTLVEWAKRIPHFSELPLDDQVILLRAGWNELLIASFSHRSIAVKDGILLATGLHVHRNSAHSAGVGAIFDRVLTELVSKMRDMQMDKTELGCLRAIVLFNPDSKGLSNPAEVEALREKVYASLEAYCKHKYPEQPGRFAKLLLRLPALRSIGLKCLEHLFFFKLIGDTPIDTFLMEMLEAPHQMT
Procedure, shortened: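 GST-RXRα LBD (5 nM) was incubated at room temperature with 150 nM fluorescein-D22 peptide in pH 7.4 Hepes binding buffer containing DTT, with a suboptimal concentration of CD3254 plus test ligand (≤1% DMSO). Terbium anti-GST antibody (2 nM) was the donor. The 520/495 nm TR-FRET ratio was read after 4 h and expressed as Delta F% versus controls lacking GST-RXRα.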

[8] = target: T6, Retinoic acid receptor alpha (Homo sapiens) (UniProt P10276); test: Antagonist activity at Gal4-fused RARalpha (unknown origin) transfected in HEK293 cells assessed as ATRA-induced transcriptional activity at 4 uM by luciferase/beta-galactosidase reporter gene assay relative to ATRA-treated control; assay type: cell-based; design: scale not given: the % may be the effect or the level left
T6 sequence (whole entry): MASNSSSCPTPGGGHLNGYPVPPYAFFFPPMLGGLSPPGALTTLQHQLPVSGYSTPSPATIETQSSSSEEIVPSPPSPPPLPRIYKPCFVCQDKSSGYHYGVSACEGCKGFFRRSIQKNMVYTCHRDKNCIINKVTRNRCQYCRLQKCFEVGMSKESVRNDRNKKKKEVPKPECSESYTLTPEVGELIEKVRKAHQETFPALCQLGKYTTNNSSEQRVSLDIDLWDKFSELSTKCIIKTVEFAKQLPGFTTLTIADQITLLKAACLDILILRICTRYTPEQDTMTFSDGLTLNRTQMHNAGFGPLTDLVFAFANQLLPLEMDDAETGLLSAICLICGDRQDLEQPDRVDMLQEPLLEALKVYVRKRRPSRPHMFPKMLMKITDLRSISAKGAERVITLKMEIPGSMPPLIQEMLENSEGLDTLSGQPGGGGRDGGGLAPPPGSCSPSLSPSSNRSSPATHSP
Procedure, shortened: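 Same Gal4-RARα HEK-293 UAS-luciferase system, stimulated with 0.1 µM atRA alone or with 4 µM compound (40-fold molar excess); 1 µM UVI2024 served as control antagonist. Background-subtracted luciferase was normalized to β-galactosidase and given as percent of atRA-stimulated cells. Data: 2–3 experiments, triplicate.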

[9] = target: T7, Retinoic acid receptor alpha (Homo sapiens, UniProt P10276); test: Inverse agonist activity at RARalpha (unknown origin)
T7 sequence (P10276 whole entry): T6 sequence (whole entry)

[10] = target: T6, Retinoic acid receptor alpha (Homo sapiens); test: Agonist activity at Gal4-fused RARalpha (unknown origin) transfected in HEK293 cells assessed as induction of transcriptional activity at 4 uM after 6 hrs by luciferase/beta-galactosidase reporter gene assay relative to control; assay type: cell-based
Procedure, shortened: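 Gal4-RARα or Gal4-RXRα (10 ng) plus 2 ng β-galactosidase vector, calcium phosphate transfection into HEK-293 cells carrying a 5×UAS luciferase reporter. After 16 h, cells were washed and given 5% charcoal-treated FBS medium, then rested 2 h. Stimulation was with 4 µM compound or 0.1% DMSO; controls were 1 µM atRA (RARα) or 1 µM CD3254 (RXRα). Harvest was at 6 h (RARα) or 24 h (RXRα). Luciferase/β-gal ratio was expressed as fold over unstimulated cells. Data: 2 experiments, triplicate.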

Row | SMILES | inhibition [1] [%] | IC50 [2] [µM] | viability at 4 µM [3] [%] | inhibition [4] [%] | IC50 [5] [µM] | fold change (FC) (Jurkat) | inhibition [6] [%] | inhibition [7] [%] | Activity [8] [%] | IC50 [9] [µM] | fold change (FC) [10]
1 | COCCOCOc1ccc(C(=O)/C=C/c2ccc(C(=O)O)cc2)cc1C12CC3CC(CC(C3)C1)C2 | 43.9 | 11.8 | 28.5 | 56.3 | 3.33 | 20.7 | 15.8 | – | – | – | –
2 | CCCCCOc1cc2c(cc1-c1cc(/C=C/C(=O)O)ccc1O)C(C)(C)CCC2(C)C | – | – | – | – | – | – | – | 25 | – | – | –
3 | O=C(O)/C=C/c1ccc(-c2ccc(O)c(C34CC5CC(CC(C5)C3)C4)c2)c(Cl)c1 | 40.6 | – | 6.6 | 41.3 | – | 74.3 | 24.1 | – | – | – | –
4 | CC1(C)CC=C(C#Cc2ccccc2)c2cc(/C=C/c3ccc(C(=O)O)cc3)ccc21 | – | – | – | – | – | – | – | – | 7.1 | 0.114 | 1.3
5 | CC(=O)NCCCOc1cc(/C=C/C(=O)O)ccc1-c1ccc(O)c(C23CC4CC(CC(C4)C2)C3)c1 | 0 | – | 42.7 | 5 | – | 6.1 | 14.4 | – | – | – | –

From ChEMBL document CHEMBL3112476, “Inhibition of IκB kinase-β and IκB kinase-α by heterocyclic adamantyl arotinoids” (Bioorg Med Chem, 2014)
